Data from ChEMBL document CHEMBL2439956, “Synthesis and biological evaluation of novel formyl-pyrazoles bearing coumarin moiety as potent antimicrobial and antioxidant agents” (2013).
≈ marks a conversion by molar mass, not a printed value. Calls of active or inactive are those of the source. The rule behind the calls is not given here.

Key:
[1] = tested on: Streptococcus pyogenes; test: Antibacterial activity against Streptococcus pyogenes by broth dilution technique; format: functional
Summary of the method: (§1)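 Broth dilution technique; each MIC (µg/mL) is the mean of three determinations run in triplicate against the bacterial and fungal strains.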

[2] = tested on: Staphylococcus aureus; test: Antibacterial activity against Staphylococcus aureus by broth dilution technique; format: functional; summary of the method: as §1
[3] = tested on: Aspergillus niger; test: Antifungal activity against Aspergillus niger by broth dilution technique; format: functional; summary of the method: as §1
[4] = tested on: Candida albicans; test: Antifungal activity against Candida albicans by broth dilution technique; format: functional; summary of the method: as §1
[5] = tested on: Pseudomonas aeruginosa; test: Antibacterial activity against Pseudomonas aeruginosa by broth dilution technique; format: functional; summary of the method: as §1
[6] = tested on: Aspergillus flavus; test: Antifungal activity against Aspergillus flavus by broth dilution technique; format: functional; summary of the method: as §1
[7] = tested on: Cryptococcus neoformans; test: Antifungal activity against Cryptococcus neoformans by broth dilution technique; format: functional; summary of the method: as §1
[8] = tested on: Escherichia coli; test: Antibacterial activity against Escherichia coli by broth dilution technique; format: functional; summary of the method: as §1
[9] = tested on: Candida albicans; test: Antifungal activity against Candida albicans at 200 ug/ml by broth dilution technique; format: functional, organism-based
[10] = tested on: Aspergillus flavus; test: Antifungal activity against Aspergillus flavus at 200 ug/ml by broth dilution technique; format: functional, organism-based
[11] = tested on: Radical scavenging activity; test: Antioxidant activity assessed as DPPH radical scavenging activity at 50 ug/ml relative to butylated hydroxytoluene; format: functional
Summary of the method: (§2)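 DPPH radical scavenging assay with BHT as standard antioxidant. Samples were tested at five concentrations (10, 20, 30, 40 and 50 µg/mL) in triplicate, alongside a control at 0 µg/mL. Read-out is % radical scavenging, reported as mean ± SD.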

[12] = tested on: Radical scavenging activity; test: Antioxidant activity assessed as DPPH radical scavenging activity at 10 ug/ml relative to butylated hydroxytoluene; format: functional; summary of the method: as §2
[13] = tested on: Radical scavenging activity; test: Antioxidant activity assessed as DPPH radical scavenging activity at 40 ug/ml relative to butylated hydroxytoluene; format: functional; summary of the method: as §2
[14] = tested on: Radical scavenging activity; test: Antioxidant activity assessed as DPPH radical scavenging activity at 20 ug/ml relative to butylated hydroxytoluene; format: functional; summary of the method: as §2
[15] = tested on: Radical scavenging activity; test: Antioxidant activity assessed as DPPH radical scavenging activity at 30 ug/ml relative to butylated hydroxytoluene; format: functional; summary of the method: as §2
[16] = tested on: Streptococcus pyogenes; test: Antibacterial activity against Streptococcus pyogenes at 200 ug/ml by broth dilution technique; format: functional, organism-based
[17] = tested on: Escherichia coli; test: Antibacterial activity against Escherichia coli at 200 ug/ml by broth dilution technique; format: functional, organism-based

| MIC [1] | MIC [2] | MIC [3] | MIC [4] | MIC [5] | MIC [6] | MIC [7] | MIC [8] | Structure (SMILES) | Activity [9] | Activity [10] | Activity [11] [%] | Activity [12] [%] | Activity [13] [%] | Activity [14] [%] | Activity [15] [%] | Activity [16] | Activity [17] |
| --- | --- | --- | --- | --- | --- | --- | --- | --- | --- | --- | --- | --- | --- | --- | --- | --- | --- |
| 50 µg/mL (≈ 146 µM) | 20 µg/mL (≈ 58.3 µM) | 60 µg/mL (≈ 175 µM) | 30 µg/mL (≈ 87.5 µM) | 25 µg/mL (≈ 72.9 µM) | 50 µg/mL (≈ 146 µM) | 25 µg/mL (≈ 72.9 µM) | 50 µg/mL (≈ 146 µM) | C/C(=N/Nc1ccc(Cl)cc1)c1c(O)ccc2c(C)cc(=O)oc12 | – | – | – | – | – | – | – | – | – |
| 60 µg/mL (≈ 177 µM) | 30 µg/mL (≈ 88.7 µM) | 50 µg/mL (≈ 148 µM) | 30 µg/mL (≈ 88.7 µM) | inactive | 40 µg/mL (≈ 118 µM) | 40 µg/mL (≈ 118 µM) | 50 µg/mL (≈ 148 µM) | COc1ccccc1N/N=C(/C)c1c(O)ccc2c(C)cc(=O)oc12 | – | – | – | – | – | – | – | – | – |
| 75 µg/mL (≈ 188 µM) | 50 µg/mL (≈ 126 µM) | inactive | inactive | inactive | inactive | inactive | inactive | C/C(=N/Nc1ccc([N+](=O)[O-])cc1[N+](=O)[O-])c1c(O)ccc2c(C)cc(=O)oc12 | – | – | – | – | – | – | – | – | – |
| 50 µg/mL (≈ 155 µM) | 40 µg/mL (≈ 124 µM) | 75 µg/mL (≈ 233 µM) | – | 100 µg/mL (≈ 310 µM) | – | 40 µg/mL (≈ 124 µM) | 75 µg/mL (≈ 233 µM) | C/C(=N/Nc1ccccc1C)c1c(O)ccc2c(C)cc(=O)oc12 | inactive | inactive | – | – | – | – | – | – | – |
| 75 µg/mL (≈ 172 µM) | 40 µg/mL (≈ 91.7 µM) | inactive | inactive | 20 µg/mL (≈ 45.8 µM) | inactive | inactive | 40 µg/mL (≈ 91.7 µM) | Cc1cc(=O)oc2c(-c3nn(-c4ccc([N+](=O)[O-])cc4[N+](=O)[O-])cc3C=O)c(O)ccc12 | – | – | 56 | 34.7 | 51.1 | 41.9 | 47.1 | – | – |
| inactive | 40 µg/mL (≈ 130 µM) | 75 µg/mL (≈ 243 µM) | 50 µg/mL (≈ 162 µM) | 25 µg/mL (≈ 81.1 µM) | 75 µg/mL (≈ 243 µM) | 50 µg/mL (≈ 162 µM) | inactive | C/C(=N/Nc1ccccc1)c1c(O)ccc2c(C)cc(=O)oc12 | – | – | – | – | – | – | – | inactive | inactive |
| inactive | inactive | 100 µg/mL (≈ 289 µM) | – | 50 µg/mL (≈ 144 µM) | – | 50 µg/mL (≈ 144 µM) | 30 µg/mL (≈ 86.6 µM) | Cc1cc(=O)oc2c(-c3nn(-c4ccccc4)cc3C=O)c(O)ccc12 | inactive | inactive | 57.8 | 39.4 | 50.1 | 42.1 | 46.4 | – | – |
| 35 µg/mL (≈ 91.9 µM) | 15 µg/mL (≈ 39.4 µM) | 40 µg/mL (≈ 105 µM) | 25 µg/mL (≈ 65.7 µM) | 15 µg/mL (≈ 39.4 µM) | 60 µg/mL (≈ 158 µM) | 15 µg/mL (≈ 39.4 µM) | 30 µg/mL (≈ 78.8 µM) | Cc1cc(=O)oc2c(-c3nn(-c4ccc(Cl)cc4)cc3C=O)c(O)ccc12 | – | – | 69.3 | 48.9 | 63.9 | 53.3 | 58.1 | – | – |
| 50 µg/mL (≈ 139 µM) | 30 µg/mL (≈ 83.2 µM) | 60 µg/mL (≈ 166 µM) | – | 50 µg/mL (≈ 139 µM) | – | 30 µg/mL (≈ 83.2 µM) | 40 µg/mL (≈ 111 µM) | Cc1ccccc1-n1cc(C=O)c(-c2c(O)ccc3c(C)cc(=O)oc23)n1 | inactive | inactive | 17.1 | 12.8 | 15.1 | 13.8 | 14.1 | – | – |
| 50 µg/mL (≈ 133 µM) | 30 µg/mL (≈ 79.7 µM) | 50 µg/mL (≈ 133 µM) | 50 µg/mL (≈ 133 µM) | 25 µg/mL (≈ 66.4 µM) | 25 µg/mL (≈ 66.4 µM) | 25 µg/mL (≈ 66.4 µM) | 75 µg/mL (≈ 199 µM) | COc1ccccc1-n1cc(C=O)c(-c2c(O)ccc3c(C)cc(=O)oc23)n1 | – | – | 17.4 | 11.1 | 15.6 | 12 | 13.3 | – | – |

| Structure (SMILES) | MIC [1] | MIC [2] | MIC [3] | MIC [4] | MIC [5] | MIC [6] | MIC [7] | MIC [8] | Activity [9] | Activity [10] | Activity [11] [%] | Activity [12] [%] | Activity [13] [%] | Activity [14] [%] | Activity [15] [%] | Activity [16] | Activity [17] |
| --- | --- | --- | --- | --- | --- | --- | --- | --- | --- | --- | --- | --- | --- | --- | --- | --- | --- |
| O=C(O)c1cn(C2CC2)c2cc(N3CCNCC3)c(F)cc2c1=O [CIPROFLOXACIN] | 50 µg/mL (≈ 151 µM) | – | – | – | – | – | – | 25 µg/mL (≈ 75.4 µM) | – | – | – | – | – | – | – | – | – |
| C[C@@H]1[C@H](O)[C@@H](C)/C=C/C=C/C=C/C=C/C=C/C=C/C=C/[C@H](O[C@@H]2O[C@H](C)[C@@H](O)[C@H](N)[C@@H]2O)C[C@@H]2O[C@](O)(C[C@@H](O)C[C@@H](O)[C@H](O)CC[C@@H](O)C[C@@H](O)CC(=O)O[C@H]1C)C[C@H](O)[C@H]2C(=O)O [AMPHOTERICIN B] | – | – | 50 µg/mL (≈ 54.1 µM) | 25 µg/mL (≈ 27.1 µM) | – | 50 µg/mL (≈ 54.1 µM) | 25 µg/mL (≈ 27.1 µM) | – | – | – | – | – | – | – | – | – | – |
